{"source": "ChEMBL document CHEMBL1127799", "about": "“Derivatives of a novel cyclopeptolide. 1. Synthesis, antifungal activity, and structure-activity relationships” (1994)", "assay_type_in_all_cases": "functional", "key": {"[1]": {"test_system": "Candida albicans", "test": "Tested for minimum inhibitory concentration against Candida albicans 4 (Candida albicans) at pH 6.5.", "procedure,_shortened": "(§1)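 Broth microdilution in malt extract broth, initial pH 6.5, 1×10^3 CFU per 0.2 mL well, from liquid-nitrogen-stored Sabouraud cultures. Compound from 0.08% stock in 5% DMSO/0.2% Tween 80, final 0.05–100 μg/mL. Visual reading after 48 h at 30 °C. MIC = lowest concentration with no detectable growth. Vehicle-only negative controls.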"}, "[2]": {"test_system": "Meyerozyma guilliermondii", "test": "Tested for minimum subinhibitory concentration against Candida guilliermondii 80 (C.g) at pH 4.5.", "procedure,_shortened": "(§2)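 Malt extract broth microdilution at initial pH 4.5, 1×10^3 CFU/0.2 mL well, final compound 0.05–100 μg/mL diluted from DMSO/Tween 80 stocks. Incubation was 48 h at 30 °C with macroscopic reading. MSIC was the lowest concentration causing visible growth inhibition in at least two of three triplicates.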"}, "[3]": {"test_system": "Candida albicans", "test": "Tested for minimum subinhibitory concentration against Candida albicans 124 (Candida albicans) at pH 6.5.", "procedure,_shortened": "(§3)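 Malt extract broth microdilution, initial pH 6.5, inoculum 1×10^3 CFU per 0.2 mL well. Compound diluted from 0.08% stock (5% DMSO/0.2% Tween 80) to final 0.05–100 μg/mL. Macroscopic reading after 48 h, 30 °C. MSIC = lowest concentration giving visible growth inhibition in at least two of three triplicates. Vehicle-only negative controls.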"}, "[4]": {"test_system": "Meyerozyma guilliermondii", "test": "Tested for minimum inhibitory concentration against Candida guilliermondii 80 (C.g) at pH 4.5.", "procedure,_shortened": "(§4)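 Broth microdilution in malt extract broth, initial pH 4.5 or 6.5, with 1×10^3 CFU per 0.2 mL well of thawed stored cultures. Compound stocks were made in 5% DMSO/0.2% Tween 80 and diluted to final 0.05–100 μg/mL. Plates were incubated 48 h at 30 °C and read macroscopically. MIC was the lowest concentration with no detectable growth. Vehicle-only wells served as controls.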"}, "[5]": {"test_system": "Mus musculus", "test": "Tested for efficacy of compound in experimental systemic candidosis (mouse) after intraperitoneal treatment at dosage of 8 *50 mg kg e-1", "procedure,_shortened": "(§5)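 Mice (female NMRI, 18–20 g; 10 per group) infected by tail-vein injection of 10⁶ CFU C. albicans no. 124. Compound was given intraperitoneally twice daily on 4 consecutive days, starting 2 h before inoculation. Efficacy was scored as survival rate up to day 9 after infection.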"}, "[6]": {"test_system": "Candida albicans", "test": "Tested for minimum inhibitory concentration against Candida albicans 9 (Candida albicans) at pH 4.5.", "procedure,_shortened": "as §4"}, "[7]": {"test_system": "Candida albicans", "test": "Tested for minimum inhibitory concentration against Candida albicans 90 (Candida albicans) at pH 4.5.", "procedure,_shortened": "as §4"}, "[8]": {"species": "Rattus norvegicus", "test": "Tested for efficacy of compound in experimental vaginal candidosis (rat) after oral treatment at dosage of 2x 300 mg kg e-1", "procedure,_shortened": "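Hormonally conditioned female Wistar rats (~150 g), 10 per group, given intravaginal C. albicans no. 124, 3.5×10^4 CFU in 50 μL Sabouraud's glucose broth. Oral dosing twice, 2 h before and 18 h after infection. Vaginal swabs plated on Sabouraud's glucose agar with streptomycin (0.1 mg/mL), 48 h at 37 °C. Cured when C. albicans not reisolated.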"}, "[9]": {"test_system": "Candida albicans", "test": "Tested for minimum subinhibitory concentration against Candida albicans 90 (Candida albicans) at pH 6.5.", "procedure,_shortened": "as §3"}, "[10]": {"test_system": "Candida albicans", "test": "Tested for minimum inhibitory concentration against Candida albicans 3 (Candida albicans) at pH 6.5.", "procedure,_shortened": "as §1"}, "[11]": {"test_system": "Candida albicans", "test": "Tested for minimum subinhibitory concentration against Candida albicans 3 (Candida albicans) at pH 6.5.", "procedure,_shortened": "as §3"}, "[12]": {"species": "Mus musculus", "test": "Tested for efficacy of compound in experimental systemic candidosis (mouse) after oral treatment at dosage of 8 *200 mg kg e-1", "procedure,_shortened": "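Systemic candidiasis: female NMRI mice (18–20 g), 10 per group, infected by intravenous injection of 10⁶ CFU C. albicans no. 124 via lateral tail vein. Oral dosing twice daily on 4 consecutive days, starting 2 h before inoculation. Efficacy taken as survival rate up to day 9 after infection.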"}, "[13]": {"test_system": "Candida albicans", "test": "Tested for minimum subinhibitory concentration against Candida albicans 4 (Candida albicans) at pH 6.5.", "procedure,_shortened": "as §3"}, "[14]": {"test_system": "Meyerozyma guilliermondii", "test": "Tested for minimum inhibitory concentration against Candida guilliermondii 80 (C.g) at pH 6.5.", "procedure,_shortened": "as §1"}, "[15]": {"test_system": "Pichia kudriavzevii", "test": "Tested for minimum inhibitory concentration against Candida krusei 132 (C.k) at pH 6.5.", "procedure,_shortened": "as §1"}, "[16]": {"species": "Mus musculus", "test": "Tested for efficacy of compound in experimental vaginal candidosis (mouse) after oral treatment at dosage of 4 x150 mg kg e-1", "procedure,_shortened": "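Vaginal candidiasis in hormonally conditioned female NMRI mice (18–20 g), 10 per group, inoculated intravaginally with 50 μL Sabouraud's glucose broth containing 3.5×10^4 CFU C. albicans no. 124. Dosed four times per gavage, 2 h before and 2, 18 and 24 h after infection. Vaginal swabs plated on Sabouraud's glucose agar with streptomycin (0.1 mg/mL), 48 h at 37 °C. Cure = failed reisolation.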"}, "[17]": {"test_system": "Mus musculus", "test": "Tested for efficacy of compound in experimental systemic candidosis (mouse) after intraperitoneal treatment at dosage of 8 *25 mg kg e-1", "procedure,_shortened": "as §5"}, "[18]": {"test_system": "Candida albicans", "test": "Tested for minimum inhibitory concentration against Candida albicans 124 (Candida albicans) at pH of 4.5.", "procedure,_shortened": "as §4"}, "[19]": {"species": "Rattus norvegicus", "test": "Tested for efficacy of compound in experimental vaginal candidosis (rat) after tropical treatment at dosage of 9x 0.1% drug concentration", "procedure,_shortened": "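Female Wistar rats (~150 g, hormonally conditioned, 10 per group) infected intravaginally with 3.5×10^4 CFU C. albicans no. 124 in 50 μL broth. Intravaginal gel, 0.2 mL, from 2 h post-inoculation, twice daily for 4 days (nine applications). Swabs plated one day after last treatment on Sabouraud's glucose agar with streptomycin, 48 h at 37 °C. Cure = no reisolation.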"}, "[20]": {"test_system": "Meyerozyma guilliermondii", "test": "Tested for minimum inhibitory concentration against Candida guilliermondii 80 (C.g) at pH of 4.5.", "procedure,_shortened": "as §4"}, "[21]": {"test_system": "Candida tropicalis", "test": "Tested for minimum inhibitory concentration against Candida tropicalis 43 (C.t) at pH 6.5.", "procedure,_shortened": "as §1"}, "[22]": {"test_system": "Candida albicans", "test": "Tested for minimum inhibitory concentration against Candida albicans 26 (Candida albicans) at pH 4.5.", "procedure,_shortened": "as §4"}, "[23]": {"species": "Rattus norvegicus", "test": "Tested for efficacy of compound in experimental vaginal candidosis (rat) after tropical treatment at dosage of 9x 1% drug concentration", "procedure,_shortened": "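Hormonally conditioned female Wistar rats (~150 g; 10 per group) were infected intravaginally with 3.5×10^4 CFU C. albicans no. 124. Intravaginal gel (0.2 mL) started 2 h post-inoculation and was applied twice daily for 4 days, giving nine applications. Vaginal swabs taken one day after the last treatment were cultured on streptomycin Sabouraud agar at 37 °C for 48 h. Cure meant no reisolation.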"}, "[24]": {"test_system": "Candida albicans", "test": "Tested for minimum subinhibitory concentration against Candida albicans 26 (Candida albicans) at pH 4.5.", "procedure,_shortened": "as §2"}, "[25]": {"test_system": "Mus musculus", "test": "Tested for efficacy of compound in experimental systemic candidosis (mouse) after intraperitoneal treatment at dosage of 8 *100 mg kg e-1", "procedure,_shortened": "as §5"}, "[26]": {"test_system": "Rattus norvegicus", "test": "Tested for efficacy of compound in experimental vaginal candidosis (rat) after intraperitoneal treatment at dosage of 2x 100 mg kg e-1", "procedure,_shortened": "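Female Wistar rats (~150 g; 10 per group) were hormonally conditioned and infected intravaginally with 3.5×10^4 CFU C. albicans no. 124 in 50 μL broth. Intraperitoneal dosing was given twice, 2 h before and 18 h after infection. Swabs taken one day after the last dose were plated on streptomycin Sabouraud agar (48 h, 37 °C). Cure meant failed reisolation.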"}}, "data": [{"smiles": "CC[C@@H](C)[C@H]1C(=O)NCC(=O)N(C)[C@@H](C(C)C)C(=O)N[C@@H](Cc2ccc(OC)cc2)C(=O)O[C@H](C)C(=O)N2CCCC[C@H]2C(=O)N(C)[C@@H](C(C)C)C(=O)N[C@@H](C(C)C)C(=O)N(C)[C@@H](CC(=O)O)C(=O)N(C)[C@@H]([C@@H](C)CC)C(=O)N1C", "values": [{"measurement": "MIC", "setting": "[1]", "value": 100, "unit": "µg/mL"}, {"measurement": "MSIC", "setting": "[2]", "value": 0.8, "unit": "µg/mL"}, {"measurement": "MSIC", "setting": "[3]", "value": 3.12, "unit": "µg/mL"}, {"measurement": "MIC", "setting": "[4]", "value": 6.25, "unit": "µg/mL"}, {"measurement": "Efficacy", "setting": "[5]", "value": 20, "unit": "%"}, {"measurement": "MIC", "setting": "[6]", "value": 12.5, "unit": "µg/mL"}, {"measurement": "MIC", "setting": "[7]", "value": 3.12, "unit": "µg/mL"}, {"measurement": "Efficacy", "setting": "[8]", "value": 56, "unit": "%"}, {"measurement": "MSIC", "setting": "[9]", "value": 3.12, "unit": "µg/mL"}, {"measurement": "MIC", "setting": "[10]", "value": "> 100", "unit": "µg/mL"}, {"measurement": "MSIC", "setting": "[11]", "value": 6.25, "unit": "µg/mL"}, {"measurement": "Efficacy", "setting": "[12]", "value": 90, "unit": "%"}, {"measurement": "MSIC", "setting": "[13]", "value": 12.5, "unit": "µg/mL"}, {"measurement": "MIC", "setting": "[14]", "value": "> 100", "unit": "µg/mL"}, {"measurement": "MIC", "setting": "[15]", "value": "> 100", "unit": "µg/mL"}, {"measurement": "Efficacy", "setting": "[16]", "value": 31, "unit": "%"}, {"measurement": "Efficacy", "setting": "[17]", "value": 20, "unit": "%"}, {"measurement": "MIC", "setting": "[18]", "value": 1.56, "unit": "µg/mL"}, {"measurement": "Efficacy", "setting": "[19]", "value": 78, "unit": "%"}, {"measurement": "MIC", "setting": "[20]", "value": 6.25, "unit": "µg/mL"}, {"measurement": "MIC", "setting": "[21]", "value": 100, "unit": "µg/mL"}, {"measurement": "MIC", "setting": "[22]", "value": 6.25, "unit": "µg/mL"}, {"measurement": "Efficacy", "setting": "[23]", "value": 100, "unit": "%"}, {"measurement": "MSIC", "setting": "[24]", "value": 0.78, "unit": "µg/mL"}, {"measurement": "Efficacy", "setting": "[25]", "value": 100, "unit": "%"}, {"measurement": "Efficacy", "setting": "[26]", "value": 76, "unit": "%"}]}]}
